Measured values published in paper PMC4470474 (Analytical biochemistry, 2014).
Read-outs that look alike come from different tables or passages of the source.

Experiments:
[1] = molecular target: T1, Co(II)-HDAC8 (Homo sapiens, UniProt Q9BY41); format: biochemical; conditions: for substrate inhibition at higher peptide concentrations: peptide 0 – 1600 μM; for effect of pre-incubation of the peptide with Chelex 100 on observed activity: ~6 % (v/v) Chelex 100, room temperature, three hours
T1 sequence (Q9BY41 1-377): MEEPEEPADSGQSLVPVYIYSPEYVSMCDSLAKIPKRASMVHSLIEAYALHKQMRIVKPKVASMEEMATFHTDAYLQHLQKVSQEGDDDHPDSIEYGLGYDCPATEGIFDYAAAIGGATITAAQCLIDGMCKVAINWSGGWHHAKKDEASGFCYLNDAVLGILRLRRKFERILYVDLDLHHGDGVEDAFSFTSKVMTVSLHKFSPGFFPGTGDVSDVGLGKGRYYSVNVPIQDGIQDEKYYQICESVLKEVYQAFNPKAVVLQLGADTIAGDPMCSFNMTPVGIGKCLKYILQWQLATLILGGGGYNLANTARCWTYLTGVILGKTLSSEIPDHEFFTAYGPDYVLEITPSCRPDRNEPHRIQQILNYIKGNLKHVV

[2] = molecular target: T1, Co(II)-HDAC8; test: Fluorescamine assay, HDAC8-catalyzed deacetylation; format: biochemical; conditions: 200 μM peptide, 0.5 μM HDAC8, 30°C
How it was run: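 Started with 0.5 μM HDAC8 and quenched with 1 μM TSA at 0, 30, 60 and 90 min. Enzyme removed by 10K filtration. Flow-through mixed with 1 M boric acid pH 9 and fluorescamine, 10 min at RT. Fluorescence read at ex 340/em 460 nm against an N-α-acetyl lysine methyl ester standard curve (0–5 μM).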

[3] = molecular target: T1, Co(II)-HDAC8; test: Optimized continuous coupled acetate assay, HDAC8-catalyzed deacetylation; format: biochemical; conditions: Figure 5 legend, 100 μM peptide
How it was run: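 Continuous coupled format in EDTA-stripped plates. Mixed 2:1 with Ac-KGGAKac-NH₂ (100 μM final). Started with Co(II)-HDAC8 (0.5–1 μM final). Rate taken from time-dependent NADH fluorescence (ex 340/em 460 nm).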

[4] = molecular target: HDAC3/NCOR1 (Homo sapiens, UniProt O15379+O75376); test: Optimized stopped coupled acetate assay, HDAC3/NCOR1-catalyzed deacetylation; format: biochemical; conditions: 100 μM peptide, 0.5 μM HDAC3/NCOR1
How it was run: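 Started with 0.5 μM HDAC3/NCOR1 and quenched with 0.37% HCl at 0, 30, 60 and 90 min. Flash frozen at −80°C, then neutralised with 0.6% NaHCO₃. Pre-equilibrated ACS/citrate synthase/MDH coupler mix (ATP, NAD⁺, CoA, malate) added, 40 min at RT. NADH fluorescence read at ex 340/em 460 nm.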

[5] = test system: HDAC8; conditions: HDAC8-catalyzed deacetylation; ref [25]; cited from earlier work
[6] = test system: HDAC8; test: Inhibition of HDAC8 activity by magnesium; format: biochemical, human; conditions: 2 mM magnesium, continuous assay conditions; Figure S2
[7] = Michaelis-Menten fit, stopped coupled assay, 30°C, pH 8

Chain of HDAC3/NCOR1 (O15379 whole entry): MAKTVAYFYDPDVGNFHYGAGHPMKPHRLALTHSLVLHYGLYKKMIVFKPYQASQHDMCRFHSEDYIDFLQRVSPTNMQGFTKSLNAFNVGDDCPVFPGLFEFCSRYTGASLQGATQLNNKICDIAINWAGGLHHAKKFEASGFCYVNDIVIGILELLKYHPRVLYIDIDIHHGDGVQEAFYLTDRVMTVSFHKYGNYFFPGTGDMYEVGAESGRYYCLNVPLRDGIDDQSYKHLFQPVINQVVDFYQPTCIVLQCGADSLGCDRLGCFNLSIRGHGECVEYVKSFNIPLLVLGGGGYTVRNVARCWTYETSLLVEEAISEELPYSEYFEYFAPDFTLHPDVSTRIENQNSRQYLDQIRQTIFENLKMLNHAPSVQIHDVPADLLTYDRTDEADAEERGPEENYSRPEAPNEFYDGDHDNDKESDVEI
Chain of HDAC3/NCOR1 (O75376 395-489 partner limits assumed): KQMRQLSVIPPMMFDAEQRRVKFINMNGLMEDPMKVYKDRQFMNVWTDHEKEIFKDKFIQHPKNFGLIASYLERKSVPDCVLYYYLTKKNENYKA

Question: For Ac-KGGAKac-COO^−, which “lowering of kcat/KM relative to methylcoumarin peptide” value ([1]; C-terminal carboxylate vs methylcoumarin) is on record?
Answer: The value was 50 fold.

Question: What about the Km [1, 7] of the same substance?
Answer: Its Km is 730 µM.

Question: And the kcat [1, 7]?
Answer: The kcat was 0.041 s⁻¹.

Question: And the kcat/KM [1, 7]?
Answer: Its kcat/KM is 56 M⁻¹ s⁻¹.

Question: And the deacetylation rate ([1]; coupled acetate assay, 200 μM peptide, 0.5 μM HDAC8)?
Answer: Its deacetylation rate is 0.0021 ± 0.0003 µM/s.

Question: And the deacetylation rate [2]?
Answer: The deacetylation rate was 0.0027 ± 0.0008 µM/s.

Question: For Ac-KGGAKac-NH2, which “ΔΔG‡ (kcat/KM)” value ([1]; Ac-KGGAKac-NH2 compared to Ac-KGGAKac-COO^−) is on record?
Answer: The value was 1.6 kal/mol.

Question: And the “initial rate for deacetylation” value ([1]; Figure 5 legend, side-by-side stopped assay, 0.5 μM Co(II)-HDAC8, 100 μM peptide)?
Answer: The value was 0.018 ± 0.0021 µM/s.

Question: What about the “kcat/KM enhancement relative to Ac-KGGAKac-COO^− peptide” value ([1]; amide vs carboxylate) of the same substance?
Answer: The value was 9 fold.

Question: And the “substrate inhibition at higher peptide concentrations” value ([1]; stopped coupled assay)?
Answer: The value was “modest to substantial inhibition was observed at higher peptide concentrations”.

Question: And the “effect of pre-incubation of the peptide with Chelex 100 on observed activity” value [1]?
Answer: Its value is “no effect”.

Question: What about the “initial rate for deacetylation” value ([3]; 0.5 μM Co(II)-HDAC8) of the same substance?
Answer: The value was 0.011 ± 0.00041 µM/s.

Question: What about the “initial rate for deacetylation” value ([3]; 1 μM Co(II)-HDAC8) of the same substance?
Answer: Its value is 0.022 ± 0.00043 µM/s.

Question: What about the “initial rate of deacetylation” value [4] of the same substance?
Answer: Its value is 0.015 ± 0.0016 µM/s.

Question: For “Ac-KGGAKac-methylcoumarin [reference compound]”, which kcat/KM [5] is on record?
Answer: Its kcat/KM is 2800 M⁻¹ s⁻¹.

Question: What about the “ΔΔG‡ (kcat/KM)” value ([1]; Ac-KGGAKac-methylcoumarin compared to the C-terminal carboxylate peptide) of the same substance?
Answer: The value was 2.3 kcal/mol.

Question: Which results are given for Ac-KGGAKacW-NH2?
Answer: increase of net transition state stabilization ([1]; addition of tryptophan or methylcoumarin moiety to the peptide): 0.1 to 0.5 kcal/mol; substrate inhibition at higher peptide concentrations ([1]; stopped coupled assay): modest to substantial inhibition was observed at higher peptide concentrations; effect of pre-incubation of the peptide with Chelex 100 on observed activity [1]: no effect

Question: With magnesium as the substance, how does the “inhibition of HDAC8 activity” value [6] read?
Answer: Its value is ~ 2 fold.
